Each structure is given as a SMILES string.

Data set [1] has as its system HT-29. The data set is described as follows: Antiproliferative activity against human HT-29 cells after 72 hrs by CellTiter-Glo assay. The settings on record: HT-29, 72 h.
A short description of data set [2]: Oral bioavailability in rat. It counts as ADME, organism-based. Particulars: in vivo. A digest of the protocol:
(§1)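 Rats dosed at about 1.0 mg/kg IV in 30% β-cyclodextrin in 0.05 M MSA, pH 3, and about 5.0 mg/kg orally in 0.5% methylcellulose. Clearance from the IV arm; oral bioavailability from comparison of the two routes.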

A further data set concerns the target Cytochrome P450 3A4 (Homo sapiens, UniProt P08684). The data set is described as follows: Inhibition of CYP3A4 (unknown origin). The data set is classed as ADME.
The target in a further data set is T1, Cytochrome P450 2C8 (Homo sapiens, UniProt P10632).
T1 sequence (P10632 whole entry): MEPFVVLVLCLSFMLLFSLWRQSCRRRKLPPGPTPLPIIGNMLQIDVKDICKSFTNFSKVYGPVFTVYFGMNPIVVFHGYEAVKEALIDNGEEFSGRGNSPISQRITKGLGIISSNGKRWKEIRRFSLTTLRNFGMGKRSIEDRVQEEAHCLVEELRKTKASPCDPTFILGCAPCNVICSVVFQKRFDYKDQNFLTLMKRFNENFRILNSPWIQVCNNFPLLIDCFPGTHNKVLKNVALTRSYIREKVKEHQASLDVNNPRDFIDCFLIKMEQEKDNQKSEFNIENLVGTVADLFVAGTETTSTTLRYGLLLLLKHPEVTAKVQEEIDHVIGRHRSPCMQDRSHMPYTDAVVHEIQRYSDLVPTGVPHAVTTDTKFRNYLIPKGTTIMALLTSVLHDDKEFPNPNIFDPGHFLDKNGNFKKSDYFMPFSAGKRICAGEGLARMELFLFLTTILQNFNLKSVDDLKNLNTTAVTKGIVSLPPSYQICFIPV
The data set is described as follows: Inhibition of CYP2C8 (unknown origin). It counts as ADME.

Data set [3] can be described thus: Clearance in rat. The data set is classed as ADME. Particulars: in vivo; call rule not given here. The essentials:
as §1

A further data set concerns the target hERG (KCNH2) (Homo sapiens, UniProt Q12809). The data set is described as follows: Inhibition of human ERG at 10 uM relative to control.
Data set [4] can be described thus: Inhibition of CYP450 (unknown origin). Particulars: human. The data set is classed as ADME.
Data set [5] is described as follows: AUC (0 to t) in mouse at 1 mg/kg, iv. Particulars: in vivo. The data set is classed as ADME, organism-based. The essentials: (§2)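 Female mice dosed intravenously at 1 mg/kg. Plasma concentration–time data used to derive Cmax, T1/2, MRT, AUC0-t, extrapolated AUC, clearance and steady-state volume of distribution.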
A short description of data set [6]: AUCextrapolated in mouse at 1 mg/kg, iv. The data set is classed as ADME, organism-based. Particulars: in vivo. A digest of the protocol:
as §2

For data set [7], the system named is HT-29. The data set is described as follows: Antitumor activity against human HT-29 cells xenografted in mouse assessed as tumor growth inhibition at 45 mg/kg, iv 1/time/week x 1 cycle relative to control. It counts as functional. The essentials: (§3)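 Mice bearing HT-29 xenografts given 45 mg/kg IV once weekly for one cycle. Efficacy expressed as tumour T/C (%) versus control; tolerability as percent body weight loss.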

Data set [8] can be described thus: AUCextrapolated in mouse at 5 mg/kg, po. The data set is classed as ADME, organism-based. The settings on record: in vivo. A digest of the protocol: (§4)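 Female mice given 5 mg/kg orally. Oral exposure (Cmax, Tmax, T1/2, MRT, AUC0-t, extrapolated AUC) measured, and bioavailability taken relative to the 1 mg/kg IV arm.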
A short description of data set [9]: Cmax in mouse at 5 mg/kg, po. The data set is classed as ADME, organism-based. Further details: dose 5 mg/kg, route oral. Particulars: in vivo. The essentials:
as §4

Data set [10] in a line: Oral bioavailability in mouse at 5 mg/kg. The data set is classed as ADME, organism-based. The settings on record: in vivo. The essentials:
as §4

Data set [11] deals with Mus musculus. The data set is described as follows: Bioavailability in mouse at 5 mg/kg, po. Particulars: in vivo.
A short description of data set [12]: Cmax in mouse at 1 mg/kg, iv. The settings on record: in vivo. It counts as ADME, organism-based. More on the design: dose 1 mg/kg, route intravenous. The essentials:
as §2

A short description of data set [13]: AUC (0 to t) in mouse at 5 mg/kg, po. The data set is classed as ADME, organism-based. Particulars: in vivo. The essentials:
as §4

Data set [14] can be described thus: Tmax in mouse at 5 mg/kg, po. It counts as ADME, organism-based. Particulars: in vivo. The essentials: as §4
Data set [15] in a line: Half life in mouse at 1 mg/kg, iv. The settings on record: in vivo. The data set is classed as ADME, organism-based. The essentials:
as §2

The test system of data set [16] is Mus musculus. The data set is described as follows: Toxicity in mouse xenografted with human HT-29 cells assessed as body weight loss at 45 mg/kg, iv 1/time/week x 1 cycle relative to control. The data set is classed as organism-based. The settings on record: in vivo. The essentials:
as §3
(A xenograft is tissue or cells of one species grown in another, often human tumour cells in immunodeficient mice.)

A short description of data set [17]: Volume of distribution at steady state in mouse at 1 mg/kg, iv. It counts as ADME, organism-based. The settings on record: in vivo, read-out: Vdss. The essentials:
as §2

Data set [18] is described as follows: Mean residence time in mouse at 1 mg/kg, iv. It counts as ADME, organism-based. The settings on record: in vivo. The essentials: as §2
The nature of data set [19]: Clearance in mouse at 1 mg/kg, iv. It counts as ADME, organism-based. Particulars: in vivo. The essentials: as §2
Data set [20] can be described thus: Half life in mouse at 5 mg/kg, po. It counts as ADME, organism-based. Particulars: in vivo. A digest of the protocol:
as §4

Data set [21] in a line: Mean residence time in mouse at 5 mg/kg, po. The data set is classed as ADME, organism-based. The settings on record: in vivo. A digest of the protocol: as §4

Cytochrome P450 3A4, sequence (P08684 whole entry): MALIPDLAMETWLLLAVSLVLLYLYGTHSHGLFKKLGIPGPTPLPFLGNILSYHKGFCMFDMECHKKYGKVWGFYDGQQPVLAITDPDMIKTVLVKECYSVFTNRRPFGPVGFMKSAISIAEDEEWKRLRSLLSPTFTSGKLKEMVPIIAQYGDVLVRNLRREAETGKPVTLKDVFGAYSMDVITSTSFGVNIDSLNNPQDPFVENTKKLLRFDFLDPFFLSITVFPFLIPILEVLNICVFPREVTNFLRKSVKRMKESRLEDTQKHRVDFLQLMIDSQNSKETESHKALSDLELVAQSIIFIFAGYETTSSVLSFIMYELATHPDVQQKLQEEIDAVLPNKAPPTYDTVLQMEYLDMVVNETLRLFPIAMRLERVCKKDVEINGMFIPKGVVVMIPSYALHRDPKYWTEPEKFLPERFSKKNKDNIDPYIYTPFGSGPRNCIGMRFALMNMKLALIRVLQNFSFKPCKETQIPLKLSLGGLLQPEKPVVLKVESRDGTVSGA
hERG (KCNH2), sequence (Q12809 whole entry): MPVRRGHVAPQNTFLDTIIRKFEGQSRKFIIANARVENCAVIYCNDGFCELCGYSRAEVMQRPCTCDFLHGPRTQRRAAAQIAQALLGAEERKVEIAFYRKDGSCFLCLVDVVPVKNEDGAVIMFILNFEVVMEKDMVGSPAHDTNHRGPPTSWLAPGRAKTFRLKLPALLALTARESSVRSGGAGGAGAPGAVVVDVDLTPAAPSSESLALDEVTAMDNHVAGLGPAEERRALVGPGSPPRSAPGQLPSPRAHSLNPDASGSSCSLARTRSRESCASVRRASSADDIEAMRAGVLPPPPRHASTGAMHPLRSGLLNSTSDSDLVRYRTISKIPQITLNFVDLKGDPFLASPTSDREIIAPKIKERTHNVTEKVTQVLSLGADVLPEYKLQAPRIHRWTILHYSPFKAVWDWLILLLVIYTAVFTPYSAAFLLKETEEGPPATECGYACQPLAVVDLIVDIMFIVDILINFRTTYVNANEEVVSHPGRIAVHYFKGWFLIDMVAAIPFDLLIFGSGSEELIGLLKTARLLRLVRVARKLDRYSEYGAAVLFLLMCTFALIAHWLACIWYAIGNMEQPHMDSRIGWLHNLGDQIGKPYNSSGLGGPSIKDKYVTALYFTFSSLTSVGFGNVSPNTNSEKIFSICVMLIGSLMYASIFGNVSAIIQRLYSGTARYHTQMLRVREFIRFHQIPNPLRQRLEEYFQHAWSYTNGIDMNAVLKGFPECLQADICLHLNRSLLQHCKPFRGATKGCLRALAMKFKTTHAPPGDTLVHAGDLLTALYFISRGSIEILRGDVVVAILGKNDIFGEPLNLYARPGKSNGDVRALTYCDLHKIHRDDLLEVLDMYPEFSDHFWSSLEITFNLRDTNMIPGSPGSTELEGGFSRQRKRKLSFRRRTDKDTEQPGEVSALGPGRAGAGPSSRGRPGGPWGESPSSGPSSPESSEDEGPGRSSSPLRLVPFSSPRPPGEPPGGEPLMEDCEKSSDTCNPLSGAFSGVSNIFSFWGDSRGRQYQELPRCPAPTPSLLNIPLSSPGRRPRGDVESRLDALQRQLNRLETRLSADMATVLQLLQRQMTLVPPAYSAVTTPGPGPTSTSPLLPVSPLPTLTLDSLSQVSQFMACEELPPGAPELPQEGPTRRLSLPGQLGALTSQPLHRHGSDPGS

Broadly, the EC50 is the concentration needed to bring the measured effect to its halfway point. High values mean weaker potency, low ones greater potency. Take `CC[C@@H]1c2c(C(N)=O)ncn2-c2cnc(Nc3ccc(C(=O)NC4CCN(C)CC4)cc3OC)nc2N1C1CCCC1`: the EC50 in the data set with HT-29 [1] stood at 20 nM.

Usually IC50 stands for the point on the concentration scale where inhibition reaches its midpoint. Read a low IC50 as greater potency in that assay. One may read the clearance as the volume of plasma or blood freed of the substance per unit of time. The low end stands for a low capacity for elimination, the high end for a high capacity for elimination. Turning to `CC[C@@H]1c2c(C#N)ncn2-c2cnc(Nc3cc(F)c(C(=O)NC4CCN(C)CC4)cc3OC)nc2N1C1CCCC1`, the bioavailability in [2] was determined as 49%. The IC50 on Cytochrome P450 3A4 and at Cytochrome P450 2C8 was < 10000 nM throughout. Further, the EC50 with HT-29 [1] came out at 1 nM. This compound also gave a clearance in data set [3] of 28 mL/min/kg.

One may read the inhibition as the drop in the measured response relative to a control, in per cent. The compound `CC[C@@H]1c2c(C#N)ncn2-c2cnc(Nc3cc(F)c(C(=O)NC4CCN(CC)CC4)cc3OC)nc2N1C(C)C` gave an inhibition at 10 µM against hERG (KCNH2) of 37%. For the same compound, the “inhibition (INH)” value in data set [4] is “Not Active”. This compound also showed an EC50 in the data set on HT-29 [1] of 3 nM.

On to `CCOC(=O)c1ncn2c1[C@@H](CC)N(C1CCCC1)c1nc(Nc3ccc(C(=O)NC4CCN(C)CC4)cc3OC)ncc1-2`, for which a half-maximal effect in the data set with HT-29 [1] (EC50) was put at 9 nM.

On to `CC[C@@H]1c2c(C#N)ncn2-c2cnc(Nc3ccc(C(=O)NC4CCN(C)CC4)cc3OC)nc2N1C1CCCC1`, for which the bioavailability in data set [2] worked out at 0%. In addition, the IC50 against Cytochrome P450 3A4 is < 10000 nM. The EC50 in the data set on HT-29 [1] lay in the range of 2.7 to 3 nM. The same compound came in with a clearance in data set [3] of 76 mL/min/kg.

`CC[C@@H]1c2c(C#N)ncn2-c2cnc(Nc3cc(F)c(C(=O)NC4CCN(C)CC4)cc3OC)nc2N1C1CCCCC1`: the IC50 at Cytochrome P450 3A4 and on Cytochrome P450 2C8 was < 10000 nM each time. Besides, the EC50 with HT-29 [1] stood at 2 nM.

`CCNC(=O)c1ncn2c1[C@@H](CC)N(C1CCCC1)c1nc(Nc3ccc(C(=O)NC4CCN(C)CC4)cc3OC)ncc1-2` gave an EC50 with HT-29 [1] of 100 nM.

For `CC[C@@H]1c2c(C#N)ncn2-c2cnc(Nc3ccc(C(=O)NC4CCN(C)CC4)cc3OC)nc2N1C(C)C`, the bioavailability in data set [2] is 0.5%. For the same compound, the “inhibition (INH)” value in data set [4] was “Not Active”. In the data set on HT-29 [1], this compound displayed an EC50 of 6 nM.

For the compound `CC[C@@H]1c2c(C#N)ncn2-c2cnc(Nc3cc(F)c(C(=O)NC4CN(C)C4)cc3OC)nc2N1C(C)C`, in data set [4], the “inhibition (INH)” value is “Not Active”. For the same compound, a half-maximal response in the data set with HT-29 [1] (EC50) required 3 nM.

`CC[C@@H]1c2c(C(=O)N(C)O)ncn2-c2cnc(Nc3ccc(C(=O)NC4CCN(C)CC4)cc3OC)nc2N1C1CCCC1` returned an EC50 with HT-29 [1] of 60 nM.

Regarding `CC[C@@H]1c2c(C(=O)O)ncn2-c2cnc(Nc3ccc(C(=O)NC4CCN(C)CC4)cc3OC)nc2N1C1CCCC1`, the EC50 with HT-29 [1] came to 400 nM.

For orientation: AUC(0-t) means exposure summed from dosing to a finite time, without extrapolation to infinity. The term AUC denotes concentration integrated over time. The T/C is the result in the treated group divided by that in the control group, in per cent. In general, Cmax refers to the highest concentration seen after dosing. The term Tmax denotes the time at which the peak concentration occurs. For orientation: half-life means the time in which the quantity being followed falls by half. Lower therefore signals rapid decline. The term MRT denotes the average time that molecules of a dose stay in the body. On to `CC[C@@H]1c2c(C#N)ncn2-c2cnc(Nc3cc(F)c(C(=O)N[C@H]4CC[C@H](N5CCN(CC6CC6)CC5)CC4)cc3OC)nc2N1C(C)C`, for which the AUC(0-t) in data set [5] came out at 713 ng·h/mL; in data set [13] it was 3900 ng·h/mL. In addition, the values for the AUC in data set [6] and in [8] were 1010 ng·h/mL and 4590 ng·h/mL, respectively. In the data set on HT-29 [7], the T/C was found to be 54.6%. Further, the Cmax came out at 354 ng/mL in [9] and 258 ng/mL in data set [12]. Further, the bioavailability was determined as 101% in [10] and 100% in data set [2]. This compound returned a F in the data set with Mus musculus [11] of 100%. Besides, the “inhibition (INH)” value in data set [4] was “Not Active”. Besides, in the data set on HT-29 [1], the EC50 worked out at 22 nM. The Tmax in data set [14] was found to be 4 h. Besides, the half-life in [15] is 4.7 h; in data set [20], 8.5 h. In addition, in the data set on Mus musculus [16], the Activity was determined as 5.5%. The Vd in data set [17] was 8.9 L/kg. Moreover, the values for the MRT in data set [18] and in data set [21] were 6.5 h and 13 h, respectively. In addition, the clearance in [19] is 22.7 mL/min/kg.

Consider `CC[C@@H]1c2c(CO)ncn2-c2cnc(Nc3ccc(C(=O)NC4CCN(C)CC4)cc3OC)nc2N1C1CCCC1`, for which, in the data set with HT-29 [1], the EC50 stood at 30 nM.

For `CC[C@@H]1c2c(C#N)ncn2-c2cnc(Nc3cc(F)c(C(=O)NC4CCN(C)CC4)cc3OC)nc2N1C(C)C`, the bioavailability in data set [2] was 47%. Moreover, the “inhibition (INH)” value in data set [4] is given as “Not Active”. For the same compound, in the data set with HT-29 [1], the response was half-maximal at 4 nM (EC50).

Values taken from ChEMBL document CHEMBL3994646, “Structure-based design and SAR development of 5,6-dihydroimidazolo[1,5-f]pteridine derivatives as novel Polo-like kinase-1 inhibitors” (Bioorg Med Chem Lett, 2017).
